Experiments:
[1] = target: T1, GABA receptor subunit (Musca domestica) (UniProt Q75NA5); assay: Displacement of [3H]TBOB binding to GABA receptor in Musca domestica (house fly) heads homogenates assessed as [3H]TBOB binding at 500 uM incubated for 90 min by scintillation counting method
T1 sequence (whole entry): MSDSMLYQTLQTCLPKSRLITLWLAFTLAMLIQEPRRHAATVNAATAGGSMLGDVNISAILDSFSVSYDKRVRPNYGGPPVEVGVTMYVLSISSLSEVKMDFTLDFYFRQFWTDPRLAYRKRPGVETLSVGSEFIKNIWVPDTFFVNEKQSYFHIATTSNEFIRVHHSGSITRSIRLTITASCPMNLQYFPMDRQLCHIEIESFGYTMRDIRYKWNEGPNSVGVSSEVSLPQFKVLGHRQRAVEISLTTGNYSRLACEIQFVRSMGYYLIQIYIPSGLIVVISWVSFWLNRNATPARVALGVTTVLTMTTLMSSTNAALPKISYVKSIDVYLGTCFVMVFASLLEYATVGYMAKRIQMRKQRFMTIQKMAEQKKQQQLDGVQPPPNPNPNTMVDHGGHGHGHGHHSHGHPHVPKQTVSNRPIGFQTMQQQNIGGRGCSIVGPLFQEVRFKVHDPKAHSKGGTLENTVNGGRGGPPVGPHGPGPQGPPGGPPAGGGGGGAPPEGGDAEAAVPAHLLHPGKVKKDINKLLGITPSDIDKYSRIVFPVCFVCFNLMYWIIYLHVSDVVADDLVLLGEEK
Summary of the method: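 House fly head membranes (homogenized in 10 mM Tris-HCl pH 7.5 with 0.25 M sucrose, pelleted at 25,000xg, resuspended in 10 mM phosphate pH 7.5 with 300 mM NaCl); 20 µg protein incubated 90 min at 20 °C with 4 nM [³H]-TBOB and 500 µM monoterpenoid; GF/B filtration; nonspecific binding with 100 µM picrotoxin; specific binding as % of untreated; at least three repeats, mean ± SEM.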

Musca domestica = assay: Toxicity to Musca domestica (house fly) applied to pronotum assessed as compound level per fly causing insect mortality measured after 24 hr; assay type: functional

| SMILES | Activity [1] [%] | LD50 (Musca domestica) [µg] |
| --- | --- | --- |
| CC1=CC[C@@H](C(C)(C)O)CC1 | 95 |  |
| Cc1ccc(C(C)C)c(O)c1 | 180 |  |
| O=C(O)/C=C/c1ccccc1 | 101 |  |
| CC(C)[C@H]1CC[C@H](C)CC1=O (relative stereo) | 86 |  |
| CC(C)C12CCC(C)(CC1)O2 [1,4-CINEOLE] | 117 | 151.7 |
| CC12CCC(CC1=O)C2(C)C (stereo not given) [CAMPHOR] | 70 | 149.5 |
| Cc1ccc(C(C)C)cc1O [CARVACROL] | 156 | 60.1 |
| CC(C)=CCC[C@@H](C)CC=O [CITRONELLAL] | 92 | 46.8 |
| CC(C)=CCCC(C)CC(=O)O (stereo not given) [CITRONELLIC ACID] | 138 | 25.2 |
| C=C(C)[C@H]1CC=C(C)CC1 [D-LIMONENE] | 86 | 89.4 |
| CC12CCC(CC1)C(C)(C)O2 [EUCALYPTOL] | 122 | 63.2 |
| C=CCc1ccc(O)c(OC)c1 [EUGENOL] | 88 | 46.4 |
| C=C(C)C1CCC2(C)OC2C1 (stereo not given) [LIMONENE OXIDE] | 141 | 67.8 |
| C=CC(C)(O)CCC=C(C)C (stereo not given) [LINALOOL] | 124 | 72.3 |
| CC1CCC(C(C)C)C(O)C1 (stereo not given) [MENTHOL] | 80 | 128.9 |
| COC(=O)c1ccccc1O [METHYL SALICYLATE] | 103 | 41.2 |
| Cc1ccc(C(C)C)cc1 [P-CYMENE] | 90 | 94.7 |
| CCC(=O)OCCc1ccccc1 [PHENETHYL PROPIONATE] | 95 | 66.6 |
| O=Cc1ccc2c(c1)OCO2 [PIPERONAL] | 93 | 36.1 |
| CC(C)=C1CC[C@@H](C)CC1=O [PULEGONE] | 132 | 92.2 |
| C=CCc1ccc2c(c1)OCO2 [SAFROLE] | 43 | 18.3 |
| COc1cc(C=O)ccc1O [VANILLIN] | 82 | >500 |

Source: ChEMBL document CHEMBL3044648, “Quantitative structure-activity relationships of monoterpenoid binding activities to the housefly GABA receptor” (2012)
